Laboratory results published in ChEMBL document CHEMBL4689842, “EUbOPEN Chemogenomics Library wave 1” (2021).

Legend:
U2OS = assay: Multiplex assay against U2OS; assay type: toxicity, cell-based; details: human
In short: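 Live cells carried four stains from seeding: Hoechst33342, BioTracker Green Microtubule Cytoskeleton Dye, MitoTracker Red and Annexin V Alexa Fluor 680. They were imaged on a CQ1 microscope at 37°C and 5% CO2 after compound addition. Using CellPathfinder machine-learning gating, cells were split into Hoechst high-intensity objects or normal cells, normal cells into healthy, pyknosed or fragmented nuclei, and pyknosed cells into mitotic or apoptotic; tubulin, mitochondrial-mass and membrane-permeability phenotypes are per cents of healthy-nucleus cells.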

HEK-293T = assay: Incucyte cell viability with HEK293T; assay type: toxicity, cell-based; details: human, 10 µM, compound concentration 10 uM; also: filed as whole numbers so only -1 and 0 and 1 occur
[1] = 12 h, 1 µM, compound concentration 1 uM, replicate 1
[2] = 12 h, 1 µM, compound concentration 1 uM, replicate 2
[3] = 12 h, 10 µM, compound concentration 10 uM, replicate 1
[4] = 12 h, 10 µM, compound concentration 10 uM, replicate 2
[5] = 24 h, 1 µM, compound concentration 1 uM, replicate 1
[6] = 24 h, 1 µM, compound concentration 1 uM, replicate 2
[7] = 24 h, 10 µM, compound concentration 10 uM, replicate 1
[8] = 24 h, 10 µM, compound concentration 10 uM, replicate 2
[9] = 48 h, 1 µM, compound concentration 1 uM, replicate 1
[10] = 48 h, 1 µM, compound concentration 1 uM, replicate 2
[11] = 48 h, 10 µM, compound concentration 10 uM, replicate 1
[12] = 48 h, 10 µM, compound concentration 10 uM, replicate 2

## C[C@@H](Oc1cc(-n2cnc3ccc(CN4CCN(C)CC4)cc32)sc1C(N)=O)c1ccccc1C(F)(F)F [GSK-461364]
U2OS; [1]
  Population Apoptotic (%): 55%
  Population Fragmented Nuclei (%): 13%
  Population Healthy Nuclei (%): 70%
  Population Hoechst High Intensity Objects (%): 7%
  Population Membrane Permeable-Phenotype (%): 7%
  Population Mitochondria Different-Phenotype (%): 60%
  Population Mitotic Cells (%): 45%
  Population Normal (%): 92%
  Population Pyknosed Nuclei (%): 15%
  Population Tubulin-Different-Phenotype (%): 84%
  Total Cell Count: 153
U2OS; [2]
  Population Apoptotic (%): 12%
  Population Fragmented Nuclei (%): 12%
  Population Healthy Nuclei (%): 71%
  Population Hoechst High Intensity Objects (%): 4%
  Population Membrane Permeable-Phenotype (%): 12%
  Population Mitochondria Different-Phenotype (%): 35%
  Population Mitotic Cells (%): 87%
  Population Normal (%): 95%
  Population Pyknosed Nuclei (%): 16%
  Population Tubulin-Different-Phenotype (%): 30%
U2OS; [3]
  Population Apoptotic (%): 58%
  Population Fragmented Nuclei (%): 14%
  Population Healthy Nuclei (%): 40%
  Population Hoechst High Intensity Objects (%): 9%
  Population Membrane Permeable-Phenotype (%): 81%
  Population Mitochondria Different-Phenotype (%): 100%
  Population Mitotic Cells (%): 41%
  Population Normal (%): 90%
  Population Pyknosed Nuclei (%): 44%
  Population Tubulin-Different-Phenotype (%): 100%
  Total Cell Count: 137
U2OS; [4]
  Population Apoptotic (%): 40%
  Population Fragmented Nuclei (%): 13%
  Population Healthy Nuclei (%): 55%
  Population Membrane Permeable-Phenotype (%): 71%
  Population Mitotic Cells (%): 59%
  Population Pyknosed Nuclei (%): 31%
U2OS; [5]
  Population Apoptotic (%): 78%
  Population Fragmented Nuclei (%): 16%
  Population Healthy Nuclei (%): 65%
  Population Hoechst High Intensity Objects (%): 6%
  Population Membrane Permeable-Phenotype (%): 8%
  Population Mitochondria Different-Phenotype (%): 65%
  Population Mitotic Cells (%): 21%
  Population Normal (%): 93%
  Population Pyknosed Nuclei (%): 17%
  Population Tubulin-Different-Phenotype (%): 91%
U2OS; [6]
  Population Apoptotic (%): 50%
  Population Fragmented Nuclei (%): 14%
  Population Healthy Nuclei (%): 68%
  Population Hoechst High Intensity Objects (%): 4%
  Population Membrane Permeable-Phenotype (%): 18%
  Population Mitochondria Different-Phenotype (%): 35%
  Population Mitotic Cells (%): 50%
  Population Normal (%): 95%
  Population Tubulin-Different-Phenotype (%): 28%
U2OS; [7]
  Population Apoptotic (%): 90%
  Population Fragmented Nuclei (%): 23%
  Population Healthy Nuclei (%): 21%
  Population Hoechst High Intensity Objects (%): 8%
  Population Membrane Permeable-Phenotype (%): 92%
  Population Mitochondria Different-Phenotype (%): 100%
  Population Mitotic Cells (%): 9%
  Population Normal (%): 91%
  Population Pyknosed Nuclei (%): 54%
  Population Tubulin-Different-Phenotype (%): 100%
  Total Cell Count: 138
U2OS; [8]
  Population Apoptotic (%): 82%
  Population Fragmented Nuclei (%): 10%
  Population Healthy Nuclei (%): 47%
  Population Hoechst High Intensity Objects (%): 6%
  Population Membrane Permeable-Phenotype (%): 90%
  Population Mitotic Cells (%): 17%
  Population Normal (%): 93%
  Population Pyknosed Nuclei (%): 41%
U2OS; [9]
  Population Apoptotic (%): 71%
  Population Fragmented Nuclei (%): 22%
  Population Healthy Nuclei (%): 51%
  Population Hoechst High Intensity Objects (%): 10%
  Population Membrane Permeable-Phenotype (%): 18%
  Population Mitochondria Different-Phenotype (%): 57%
  Population Mitotic Cells (%): 28%
  Population Normal (%): 89%
  Population Pyknosed Nuclei (%): 25%
  Population Tubulin-Different-Phenotype (%): 85%
  Total Cell Count: 246
U2OS; [10]
  Population Apoptotic (%): 47%
  Population Fragmented Nuclei (%): 10%
  Population Healthy Nuclei (%): 68%
  Population Hoechst High Intensity Objects (%): 5%
  Population Membrane Permeable-Phenotype (%): 27%
  Population Mitochondria Different-Phenotype (%): 25%
  Population Mitotic Cells (%): 52%
  Population Normal (%): 94%
  Population Pyknosed Nuclei (%): 20%
  Population Tubulin-Different-Phenotype (%): 30%
  Total Cell Count: 128
U2OS; [11]
  Population Apoptotic (%): 98%
  Population Fragmented Nuclei (%): 27%
  Population Healthy Nuclei (%): 14%
  Population Hoechst High Intensity Objects (%): 11%
  Population Membrane Permeable-Phenotype (%): 100%
  Population Mitochondria Different-Phenotype (%): 94%
  Population Mitotic Cells (%): 1%
  Population Normal (%): 88%
  Population Pyknosed Nuclei (%): 58%
  Population Tubulin-Different-Phenotype (%): 100%
  Total Cell Count: 138
U2OS; [12]
  Population Apoptotic (%): 82%
  Population Fragmented Nuclei (%): 20%
  Population Healthy Nuclei (%): 43%
  Population Hoechst High Intensity Objects (%): 8%
  Population Membrane Permeable-Phenotype (%): 97%
  Population Mitochondria Different-Phenotype (%): 100%
  Population Mitotic Cells (%): 17%
  Population Normal (%): 91%
  Population Pyknosed Nuclei (%): 36%
  Total Cell Count: 108
HEK-293T; 6 h, replicate number 1, timepoint 6 hours
  Growth Rate: 0
HEK-293T; 12 h, replicate number 1, timepoint 12 hours
  Growth Rate: 0
HEK-293T; 18 h, replicate number 1, timepoint 18 hours
  Growth Rate: 0
HEK-293T; 24 h, replicate number 1, timepoint 24 hours
  Growth Rate: 0
